System: Fibroblast
Test: Multiplex assay against human fibroblast
Assay type: toxicity, cell-based
Summary of the method: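 Live cells were stained at seeding with Hoechst33342, BioTracker Green Microtubule Cytoskeleton Dye, MitoTracker Red and Annexin V Alexa Fluor 680. Following compound addition, they were imaged on a CQ1 microscope at 37°C and 5% CO2 and gated by CellPathfinder machine learning into Hoechst high-intensity objects or normal cells, with normal cells split into healthy, pyknosed or fragmented nuclei and pyknosed cells into mitotic or apoptotic. Tubulin, mitochondrial-mass and membrane-permeability phenotypes are per cents of healthy-nucleus cells.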

[1] = 12 h, 1 µM, compound concentration 1 uM, replicate 1
[2] = 12 h, 1 µM, compound concentration 1 uM, replicate 2
[3] = 12 h, 10 µM, compound concentration 10 uM, replicate 1
[4] = 12 h, 10 µM, compound concentration 10 uM, replicate 2
[5] = 24 h, 1 µM, compound concentration 1 uM, replicate 1
[6] = 24 h, 1 µM, compound concentration 1 uM, replicate 2
[7] = 24 h, 10 µM, compound concentration 10 uM, replicate 1
[8] = 24 h, 10 µM, compound concentration 10 uM, replicate 2
[9] = 48 h, 1 µM, compound concentration 1 uM, replicate 1
[10] = 48 h, 1 µM, compound concentration 1 uM, replicate 2
[11] = 48 h, 10 µM, compound concentration 10 uM, replicate 1
[12] = 48 h, 10 µM, compound concentration 10 uM, replicate 2

Compound: COc1ccccc1N1CCN(C[C@@H](C(=O)NC(C)(C)C)c2ccccc2)CC1.Cl.Cl
- Population Apoptotic (%) [1]: 43%
- Population Fragmented Nuclei (%) [1]: 12%
- Population Healthy Nuclei (%) [1]: 70%
- Population Hoechst High Intensity Objects (%) [1]: 2%
- Population Membrane Permeable-Phenotype (%) [1]: 0%
- Population Mitochondria Different-Phenotype (%) [1]: 8%
- Population Mitotic Cells (%) [1]: 56%
- Population Normal (%) [1]: 97%
- Population Pyknosed Nuclei (%) [1]: 16%
- Population Tubulin-Different-Phenotype (%) [1]: 37%
- Total Cell Count [1]: 141
- Population Apoptotic (%) [2]: 40%
- Population Fragmented Nuclei (%) [2]: 25%
- Population Healthy Nuclei (%) [2]: 43%
- Population Hoechst High Intensity Objects (%) [2]: 5%
- Population Mitochondria Different-Phenotype (%) [2]: 4%
- Population Mitotic Cells (%) [2]: 60%
- Population Normal (%) [2]: 94%
- Population Pyknosed Nuclei (%) [2]: 30%
- Population Tubulin-Different-Phenotype (%) [2]: 43%
- Total Cell Count [2]: 155
- Population Apoptotic (%) [3]: 50%
- Population Fragmented Nuclei (%) [3]: 20%
- Population Healthy Nuclei (%) [3]: 59%
- Population Hoechst High Intensity Objects (%) [3]: 5%
- Population Membrane Permeable-Phenotype (%) [3]: 1%
- Population Mitochondria Different-Phenotype (%) [3]: 20%
- Population Mitotic Cells (%) [3]: 50%
- Population Normal (%) [3]: 94%
- Population Pyknosed Nuclei (%) [3]: 20%
- Population Tubulin-Different-Phenotype (%) [3]: 66%
- Total Cell Count [3]: 134
- Population Apoptotic (%) [4]: 48%
- Population Fragmented Nuclei (%) [4]: 32%
- Population Healthy Nuclei (%) [4]: 42%
- Population Membrane Permeable-Phenotype (%) [4]: 6%
- Population Mitochondria Different-Phenotype (%) [4]: 12%
- Population Mitotic Cells (%) [4]: 51%
- Population Pyknosed Nuclei (%) [4]: 24%
- Population Tubulin-Different-Phenotype (%) [4]: 70%
- Total Cell Count [4]: 116
- Population Apoptotic (%) [5]: 50%
- Population Fragmented Nuclei (%) [5]: 12%
- Population Healthy Nuclei (%) [5]: 73%
- Population Hoechst High Intensity Objects (%) [5]: 2%
- Population Membrane Permeable-Phenotype (%) [5]: 0%
- Population Mitochondria Different-Phenotype (%) [5]: 15%
- Population Mitotic Cells (%) [5]: 50%
- Population Normal (%) [5]: 97%
- Population Pyknosed Nuclei (%) [5]: 14%
- Population Tubulin-Different-Phenotype (%) [5]: 32%
- Total Cell Count [5]: 143
- Population Fragmented Nuclei (%) [6]: 24%
- Population Healthy Nuclei (%) [6]: 55%
- Population Hoechst High Intensity Objects (%) [6]: 3%
- Population Membrane Permeable-Phenotype (%) [6]: 8%
- Population Mitochondria Different-Phenotype (%) [6]: 3%
- Population Normal (%) [6]: 96%
- Population Pyknosed Nuclei (%) [6]: 19%
- Population Tubulin-Different-Phenotype (%) [6]: 50%
- Total Cell Count [6]: 151
- Population Apoptotic (%) [7]: 83%
- Population Fragmented Nuclei (%) [7]: 19%
- Population Healthy Nuclei (%) [7]: 65%
- Population Hoechst High Intensity Objects (%) [7]: 8%
- Population Membrane Permeable-Phenotype (%) [7]: 0%
- Population Mitochondria Different-Phenotype (%) [7]: 37%
- Population Mitotic Cells (%) [7]: 16%
- Population Normal (%) [7]: 91%
- Population Pyknosed Nuclei (%) [7]: 14%
- Population Tubulin-Different-Phenotype (%) [7]: 63%
- Total Cell Count [7]: 132
- Population Apoptotic (%) [8]: 40%
- Population Fragmented Nuclei (%) [8]: 39%
- Population Healthy Nuclei (%) [8]: 41%
- Population Hoechst High Intensity Objects (%) [8]: 3%
- Population Membrane Permeable-Phenotype (%) [8]: 8%
- Population Mitochondria Different-Phenotype (%) [8]: 8%
- Population Mitotic Cells (%) [8]: 59%
- Population Normal (%) [8]: 96%
- Population Pyknosed Nuclei (%) [8]: 19%
- Population Tubulin-Different-Phenotype (%) [8]: 76%
- Total Cell Count [8]: 116
- Population Apoptotic (%) [9]: 84%
- Population Fragmented Nuclei (%) [9]: 18%
- Population Healthy Nuclei (%) [9]: 71%
- Population Hoechst High Intensity Objects (%) [9]: 5%
- Population Membrane Permeable-Phenotype (%) [9]: 1%
- Population Mitochondria Different-Phenotype (%) [9]: 12%
- Population Mitotic Cells (%) [9]: 15%
- Population Normal (%) [9]: 94%
- Population Pyknosed Nuclei (%) [9]: 10%
- Population Tubulin-Different-Phenotype (%) [9]: 34%
- Total Cell Count [9]: 138
- Population Apoptotic (%) [10]: 60%
- Population Fragmented Nuclei (%) [10]: 31%
- Population Healthy Nuclei (%) [10]: 52%
- Population Membrane Permeable-Phenotype (%) [10]: 5%
- Population Mitochondria Different-Phenotype (%) [10]: 5%
- Population Mitotic Cells (%) [10]: 40%
- Population Pyknosed Nuclei (%) [10]: 15%
- Population Tubulin-Different-Phenotype (%) [10]: 56%
- Total Cell Count [10]: 171
- Population Apoptotic (%) [11]: 84%
- Population Fragmented Nuclei (%) [11]: 18%
- Population Healthy Nuclei (%) [11]: 63%
- Population Hoechst High Intensity Objects (%) [11]: 14%
- Population Membrane Permeable-Phenotype (%) [11]: 0%
- Population Mitochondria Different-Phenotype (%) [11]: 34%
- Population Mitotic Cells (%) [11]: 15%
- Population Normal (%) [11]: 85%
- Population Pyknosed Nuclei (%) [11]: 18%
- Population Tubulin-Different-Phenotype (%) [11]: 65%
- Total Cell Count [11]: 122
- Population Apoptotic (%) [12]: 44%
- Population Fragmented Nuclei (%) [12]: 50%
- Population Healthy Nuclei (%) [12]: 41%
- Population Hoechst High Intensity Objects (%) [12]: 3%
- Population Membrane Permeable-Phenotype (%) [12]: 8%
- Population Mitochondria Different-Phenotype (%) [12]: 8%
- Population Mitotic Cells (%) [12]: 55%
- Population Normal (%) [12]: 96%
- Population Pyknosed Nuclei (%) [12]: 7%
- Population Tubulin-Different-Phenotype (%) [12]: 67%
